Data from ChEMBL document CHEMBL1275252, “First survey of metallo-beta-lactamases in clinical isolates of Pseudomonas aeruginosa in a German university hospital” (2010).
Values after ≈ are worked out from the molar mass of the structure shown.

Key:
Format in all cases: functional
[1] = tested on: Pseudomonas aeruginosa; experiment: Antimicrobial activity against Pseudomonas aeruginosa isolate PA399 expressing VIM-2 beta-lactamase
[2] = tested on: Pseudomonas aeruginosa; experiment: Antimicrobial activity against Pseudomonas aeruginosa isolate PA462 expressing VIM-2 beta-lactamase
[3] = tested on: Pseudomonas aeruginosa; experiment: Antimicrobial activity against Pseudomonas aeruginosa isolate PA465 expressing VIM-2 beta-lactamase
[4] = tested on: Pseudomonas aeruginosa; experiment: Antimicrobial activity against Pseudomonas aeruginosa isolate PA469 expressing VIM-2 beta-lactamase
[5] = tested on: Pseudomonas aeruginosa; experiment: Antimicrobial activity against Pseudomonas aeruginosa isolate PA475 expressing VIM-2 beta-lactamase
[6] = tested on: Pseudomonas aeruginosa; experiment: Antimicrobial activity against Pseudomonas aeruginosa isolate PA477 expressing VIM-2 beta-lactamase
[7] = tested on: Pseudomonas aeruginosa; experiment: Antimicrobial activity against Pseudomonas aeruginosa isolate PA481 expressing VIM-2 beta-lactamase
[8] = tested on: Pseudomonas aeruginosa; experiment: Antimicrobial activity against Pseudomonas aeruginosa isolate PA500 expressing VIM-1 beta-lactamase
[9] = tested on: Pseudomonas aeruginosa; experiment: Antimicrobial activity against Pseudomonas aeruginosa isolate PA510 expressing VIM-2 beta-lactamase
[10] = tested on: Pseudomonas aeruginosa; experiment: Antimicrobial activity against metallo-beta-lactamase-negative Pseudomonas aeruginosa isolate PA459
Summary of the method: (§1)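 MBL-negative clinical P. aeruginosa isolates with reduced imipenem susceptibility, collected at the study hospital, some from cystic fibrosis patients. Species identity was confirmed by automated Gram-negative identification card. MIC was read in μg/ml.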

[11] = tested on: Pseudomonas aeruginosa; experiment: Antimicrobial activity against metallo-beta-lactamase-negative Pseudomonas aeruginosa isolate PA460
[12] = tested on: Pseudomonas aeruginosa; experiment: Antimicrobial activity against metallo-beta-lactamase-negative Pseudomonas aeruginosa isolate PA479
[13] = tested on: Pseudomonas aeruginosa; experiment: Antimicrobial activity against metallo-beta-lactamase-negative Pseudomonas aeruginosa isolate PA483
[14] = tested on: Pseudomonas aeruginosa; experiment: Antimicrobial activity against metallo-beta-lactamase-negative Pseudomonas aeruginosa isolate PA494
[15] = tested on: Pseudomonas aeruginosa; experiment: Antimicrobial activity against metallo-beta-lactamase-negative Pseudomonas aeruginosa isolate PA507; summary of the method: as §1
[16] = tested on: Pseudomonas aeruginosa; experiment: Antimicrobial activity against metallo-beta-lactamase-negative Pseudomonas aeruginosa isolate PA509
[17] = tested on: Pseudomonas aeruginosa; experiment: Antimicrobial activity against Pseudomonas aeruginosa PA431 expressing IMP-1 beta-lactamase
Summary of the method: (§2)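 Well-characterized MBL-producing control strains from earlier studies: nine P. aeruginosa and one A. baumannii. MIC was read in μg/ml and used to set screening breakpoints for MBL producers.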

[18] = tested on: Pseudomonas aeruginosa; experiment: Antimicrobial activity against Pseudomonas aeruginosa PA552 expressing IMP-1 beta-lactamase; summary of the method: as §2
[19] = tested on: Pseudomonas aeruginosa; experiment: Antimicrobial activity against Pseudomonas aeruginosa PA386 expressing IMP-13 beta-lactamase; summary of the method: as §2
[20] = tested on: Pseudomonas aeruginosa; experiment: Antimicrobial activity against Pseudomonas aeruginosa PA550 expressing VIM-1 beta-lactamase; summary of the method: as §2
[21] = tested on: Pseudomonas aeruginosa; experiment: Antimicrobial activity against Pseudomonas aeruginosa PA373 expressing VIM-2 beta-lactamase; summary of the method: as §2
[22] = tested on: Pseudomonas aeruginosa; experiment: Antimicrobial activity against Pseudomonas aeruginosa PA399 expressing VIM-2 beta-lactamase; summary of the method: as §2
[23] = tested on: Pseudomonas aeruginosa; experiment: Antimicrobial activity against Pseudomonas aeruginosa PA430 expressing VIM-4 beta-lactamase; summary of the method: as §2
[24] = tested on: Pseudomonas aeruginosa; experiment: Antimicrobial activity against Pseudomonas aeruginosa PA554 expressing GIM-1 beta-lactamase; summary of the method: as §2
[25] = tested on: Acinetobacter baumannii; experiment: Antimicrobial activity against Acinetobacter baumannii AB551 expressing SIM-1 beta-lactamase; summary of the method: as §2
[26] = tested on: Pseudomonas aeruginosa; experiment: Antimicrobial activity against Pseudomonas aeruginosa PA553 expressing SPM-1 beta-lactamase; summary of the method: as §2
[27] = tested on: Pseudomonas aeruginosa; experiment: Antimicrobial activity against metallo-beta-lactamase-negative Pseudomonas aeruginosa isolate PA339; summary of the method: as §1
[28] = tested on: Pseudomonas aeruginosa; experiment: Antimicrobial activity against metallo-beta-lactamase-negative Pseudomonas aeruginosa isolate PA340; summary of the method: as §1
[29] = tested on: Pseudomonas aeruginosa; experiment: Antimicrobial activity against metallo-beta-lactamase-negative Pseudomonas aeruginosa isolate PA341; summary of the method: as §1
[30] = tested on: Pseudomonas aeruginosa; experiment: Antimicrobial activity against metallo-beta-lactamase-negative Pseudomonas aeruginosa isolate PA342; summary of the method: as §1
[31] = tested on: Pseudomonas aeruginosa; experiment: Antimicrobial activity against metallo-beta-lactamase-negative Pseudomonas aeruginosa isolate PA346; summary of the method: as §1
[32] = tested on: Pseudomonas aeruginosa; experiment: Antimicrobial activity against metallo-beta-lactamase-negative Pseudomonas aeruginosa isolate PA349; summary of the method: as §1
[33] = tested on: Pseudomonas aeruginosa; experiment: Antimicrobial activity against metallo-beta-lactamase-negative Pseudomonas aeruginosa isolate PA350; summary of the method: as §1
[34] = tested on: Pseudomonas aeruginosa; experiment: Antimicrobial activity against metallo-beta-lactamase-negative Pseudomonas aeruginosa isolate PA352; summary of the method: as §1
[35] = tested on: Pseudomonas aeruginosa; experiment: Antimicrobial activity against metallo-beta-lactamase-negative Pseudomonas aeruginosa isolate PA355; summary of the method: as §1
[36] = tested on: Pseudomonas aeruginosa; experiment: Antimicrobial activity against metallo-beta-lactamase-negative Pseudomonas aeruginosa isolate PA356; summary of the method: as §1
[37] = tested on: Pseudomonas aeruginosa; experiment: Antimicrobial activity against metallo-beta-lactamase-negative Pseudomonas aeruginosa isolate PA360; summary of the method: as §1
[38] = tested on: Pseudomonas aeruginosa; experiment: Antimicrobial activity against metallo-beta-lactamase-negative Pseudomonas aeruginosa isolate PA361; summary of the method: as §1
[39] = tested on: Pseudomonas aeruginosa; experiment: Antimicrobial activity against metallo-beta-lactamase-negative Pseudomonas aeruginosa isolate PA362; summary of the method: as §1
[40] = tested on: Pseudomonas aeruginosa; experiment: Antimicrobial activity against metallo-beta-lactamase-negative Pseudomonas aeruginosa isolate PA364; summary of the method: as §1
[41] = tested on: Pseudomonas aeruginosa; experiment: Antimicrobial activity against metallo-beta-lactamase-negative Pseudomonas aeruginosa isolate PA368; summary of the method: as §1
[42] = tested on: Pseudomonas aeruginosa; experiment: Antimicrobial activity against metallo-beta-lactamase-negative Pseudomonas aeruginosa isolate PA370; summary of the method: as §1
[43] = tested on: Pseudomonas aeruginosa; experiment: Antimicrobial activity against metallo-beta-lactamase-negative Pseudomonas aeruginosa isolate PA376
[44] = tested on: Pseudomonas aeruginosa; experiment: Antimicrobial activity against metallo-beta-lactamase-negative Pseudomonas aeruginosa isolate PA377; summary of the method: as §1
[45] = tested on: Pseudomonas aeruginosa; experiment: Antimicrobial activity against metallo-beta-lactamase-negative Pseudomonas aeruginosa isolate PA380; summary of the method: as §1
[46] = tested on: Pseudomonas aeruginosa; experiment: Antimicrobial activity against metallo-beta-lactamase-negative Pseudomonas aeruginosa isolate PA381; summary of the method: as §1
[47] = tested on: Pseudomonas aeruginosa; experiment: Antimicrobial activity against metallo-beta-lactamase-negative Pseudomonas aeruginosa isolate PA382; summary of the method: as §1
[48] = tested on: Pseudomonas aeruginosa; experiment: Antimicrobial activity against metallo-beta-lactamase-negative Pseudomonas aeruginosa isolate PA395; summary of the method: as §1
[49] = tested on: Pseudomonas aeruginosa; experiment: Antimicrobial activity against metallo-beta-lactamase-negative Pseudomonas aeruginosa isolate PA734 isolated from patient with cystic fibrosis; summary of the method: as §1
[50] = tested on: Pseudomonas aeruginosa; experiment: Antimicrobial activity against metallo-beta-lactamase-negative Pseudomonas aeruginosa isolate PA736 isolated from patient with cystic fibrosis; summary of the method: as §1
[51] = tested on: Pseudomonas aeruginosa; experiment: Antimicrobial activity against metallo-beta-lactamase-negative Pseudomonas aeruginosa isolate PA758 isolated from patient with cystic fibrosis; summary of the method: as §1
[52] = tested on: Pseudomonas aeruginosa; experiment: Antimicrobial activity against metallo-beta-lactamase-negative Pseudomonas aeruginosa isolate PA774 isolated from patient with cystic fibrosis; summary of the method: as §1

Compound: GENTAMICIN
- MIC [1]: > 16 µg/mL
- MIC [2]: > 16 µg/mL
- MIC [3]: > 16 µg/mL
- MIC [4]: > 16 µg/mL
- MIC [5]: > 16 µg/mL
- MIC [6]: > 16 µg/mL
- MIC [7]: > 16 µg/mL
- MIC [8]: > 16 µg/mL
- MIC [9]: > 16 µg/mL
- MIC [10]: 1 µg/mL
- MIC [11]: > 16 µg/mL
- MIC [12]: > 16 µg/mL
- MIC [13]: 1 µg/mL
- MIC [14]: 8 µg/mL
- MIC [15]: > 16 µg/mL
- MIC [16]: > 16 µg/mL

Compound: CC(C)(O/N=C(\C(=O)N[C@@H]1C(=O)N2C(C(=O)[O-])=C(C[n+]3ccccc3)CS[C@H]12)c1csc(N)n1)C(=O)O [CEFTAZIDIME]
- MIC [17]: ≥ 64 µg/mL
- MIC [18]: ≥ 64 µg/mL
- MIC [19]: ≥ 64 µg/mL
- MIC [20]: ≥ 64 µg/mL
- MIC [21]: ≥ 64 µg/mL
- MIC [22]: ≥ 64 µg/mL
- MIC [23]: ≥ 64 µg/mL
- MIC [24]: ≥ 64 µg/mL
- MIC [25]: ≥ 64 µg/mL
- MIC [26]: ≥ 64 µg/mL
- MIC [27]: 8 µg/mL (≈ 14.6 µM)
- MIC [28]: 4 µg/mL (≈ 7.32 µM)
- MIC [29]: ≥ 64 µg/mL
- MIC [30]: 4 µg/mL (≈ 7.32 µM)
- MIC [31]: 4 µg/mL (≈ 7.32 µM)
- MIC [32]: 8 µg/mL (≈ 14.6 µM)
- MIC [33]: 4 µg/mL (≈ 7.32 µM)
- MIC [34]: 4 µg/mL (≈ 7.32 µM)
- MIC [35]: 4 µg/mL (≈ 7.32 µM)
- MIC [36]: 4 µg/mL (≈ 7.32 µM)
- MIC [37]: 16 µg/mL (≈ 29.3 µM)
- MIC [38]: ≥ 64 µg/mL
- MIC [39]: 32 µg/mL (≈ 58.5 µM)
- MIC [40]: 4 µg/mL (≈ 7.32 µM)
- MIC [41]: 4 µg/mL (≈ 7.32 µM)
- MIC [42]: 8 µg/mL (≈ 14.6 µM)
- MIC [43]: 16 µg/mL (≈ 29.3 µM)
- MIC [44]: 8 µg/mL (≈ 14.6 µM)
- MIC [45]: 4 µg/mL (≈ 7.32 µM)
- MIC [46]: 4 µg/mL (≈ 7.32 µM)
- MIC [47]: 4 µg/mL (≈ 7.32 µM)
- MIC [48]: ≥ 64 µg/mL
- MIC [49]: 4 µg/mL (≈ 7.32 µM)
- MIC [50]: ≥ 64 µg/mL
- MIC [51]: 4 µg/mL (≈ 7.32 µM)
- MIC [52]: ≥ 64 µg/mL
- MIC [1]: ≥ 64 µg/mL
- MIC [2]: ≥ 64 µg/mL
- MIC [3]: ≥ 64 µg/mL
- MIC [4]: ≥ 64 µg/mL
- MIC [5]: ≥ 64 µg/mL
- MIC [6]: ≥ 64 µg/mL
- MIC [7]: ≥ 64 µg/mL
- MIC [8]: ≥ 64 µg/mL
- MIC [9]: ≥ 64 µg/mL
- MIC [10]: 32 µg/mL (≈ 58.5 µM)
- MIC [11]: 32 µg/mL (≈ 58.5 µM)
- MIC [12]: ≥ 64 µg/mL
- MIC [13]: ≥ 64 µg/mL
- MIC [14]: 32 µg/mL (≈ 58.5 µM)
- MIC [15]: 32 µg/mL (≈ 58.5 µM)
- MIC [16]: 32 µg/mL (≈ 58.5 µM)

Compound: NC[C@H]1O[C@H](O[C@H]2[C@H](O)[C@@H](O[C@H]3O[C@H](CO)[C@@H](O)[C@H](N)[C@H]3O)[C@H](N)C[C@@H]2N)[C@H](N)C[C@@H]1O [TOBRAMYCIN]
- MIC [1]: ≥ 16 µg/mL
- MIC [2]: ≥ 16 µg/mL
- MIC [3]: ≤ 1 µg/mL
- MIC [4]: ≥ 16 µg/mL
- MIC [5]: ≥ 16 µg/mL
- MIC [6]: ≥ 16 µg/mL
- MIC [7]: ≥ 16 µg/mL
- MIC [8]: 8 µg/mL (≈ 17.1 µM)
- MIC [9]: ≥ 16 µg/mL
- MIC [10]: 1 µg/mL (≈ 2.14 µM)
- MIC [11]: ≥ 16 µg/mL
- MIC [12]: ≥ 16 µg/mL
- MIC [13]: 1 µg/mL (≈ 2.14 µM)
- MIC [14]: 1 µg/mL (≈ 2.14 µM)
- MIC [15]: 1 µg/mL (≈ 2.14 µM)
- MIC [16]: ≥ 16 µg/mL
